# Laboratory results as given in ChEMBL document CHEMBL3865797, “Design, synthesis and biological evaluation of berberine-benzimidazole hybrids as new type of potentially DNA-targeting antimicrobial agents” (Eur J Med Chem, 2016).
# System: Staphylococcus aureus
# Assay: Antibacterial activity against Staphylococcus aureus ATCC 25923 measured after 24 hrs by two-fold serial dilution method
# Assay type: functional
# Conditions: ATCC 25923, 24 h
# Method in brief: (§1)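 MIC by two-fold serial broth microdilution in 96-well plates, following NCCLS recommendations. Chloromycin, norfloxacin and fluconazole serve as reference drugs. The MIC is read as the lowest concentration that inhibits growth, in µg/mL.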
row,SMILES,MIC [µg/mL]
1,CCCCCCCCCCCCn1c(COc2c(OC)ccc3cc4[n+](cc23)CCc2cc3c(cc2-4)OCO3)nc2ccccc21.[Cl-],8
2,COc1ccc2cc3[n+](cc2c1OCc1nc2ccccc2n1Cc1ccc(Cl)cc1)CCc1cc2c(cc1-3)OCO2.[Cl-],32
3,COc1ccc2cc3[n+](cc2c1OCc1nc2ccccc2n1Cc1ccc(F)cc1)CCc1cc2c(cc1-3)OCO2.[Cl-],512
4,CCCn1c(COc2c(OC)ccc3cc4[n+](cc23)CCc2cc3c(cc2-4)OCO3)nc2ccccc21.[Cl-],128
5,CCCCCCCCCCCCCCCCn1c(COc2c(OC)ccc3cc4[n+](cc23)CCc2cc3c(cc2-4)OCO3)nc2ccccc21.[Cl-],256

# System: Staphylococcus aureus
# Assay: Antibacterial activity against methicillin-resistant Staphylococcus aureus N315 measured after 24 hrs by two-fold serial dilution method
# Assay type: functional
# Conditions: N315, 24 h
# Method in brief: (§2)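 Two-fold serial dilution in 96-well microtest plates following NCCLS guidance (micro broth dilution). Chloromycin and norfloxacin serve as positive controls. MIC is reported in µg/mL.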
row,SMILES,MIC [µg/mL]
1,CCCCCCCCCCCCn1c(COc2c(OC)ccc3cc4[n+](cc23)CCc2cc3c(cc2-4)OCO3)nc2ccccc21.[Cl-],128
2,COc1ccc2cc3[n+](cc2c1OCc1nc2ccccc2n1Cc1ccc(Cl)cc1)CCc1cc2c(cc1-3)OCO2.[Cl-],512
3,COc1ccc2cc3[n+](cc2c1OCc1nc2ccccc2n1Cc1ccc(F)cc1)CCc1cc2c(cc1-3)OCO2.[Cl-],512
4,CCCn1c(COc2c(OC)ccc3cc4[n+](cc23)CCc2cc3c(cc2-4)OCO3)nc2ccccc21.[Cl-],4
5,CCCCCCCCCCCCCCCCn1c(COc2c(OC)ccc3cc4[n+](cc23)CCc2cc3c(cc2-4)OCO3)nc2ccccc21.[Cl-],256

# System: Bacillus subtilis
# Assay: Antibacterial activity against Bacillus subtilis measured after 24 hrs by two-fold serial dilution method
# Assay type: functional
# Conditions: not given
# Method in brief: as §1
row,SMILES,MIC [µg/mL]
1,CCCCCCCCCCCCn1c(COc2c(OC)ccc3cc4[n+](cc23)CCc2cc3c(cc2-4)OCO3)nc2ccccc21.[Cl-],512
2,COc1ccc2cc3[n+](cc2c1OCc1nc2ccccc2n1Cc1ccc(Cl)cc1)CCc1cc2c(cc1-3)OCO2.[Cl-],512
3,COc1ccc2cc3[n+](cc2c1OCc1nc2ccccc2n1Cc1ccc(F)cc1)CCc1cc2c(cc1-3)OCO2.[Cl-],512
4,CCCn1c(COc2c(OC)ccc3cc4[n+](cc23)CCc2cc3c(cc2-4)OCO3)nc2ccccc21.[Cl-],64
5,CCCCCCCCCCCCCCCCn1c(COc2c(OC)ccc3cc4[n+](cc23)CCc2cc3c(cc2-4)OCO3)nc2ccccc21.[Cl-],512

# System: Micrococcus luteus
# Assay: Antibacterial activity against Micrococcus luteus ATCC 4698 measured after 24 hrs by two-fold serial dilution method
# Assay type: functional
# Conditions: NCTC 2665, 24 h
# Method in brief: as §1
row,SMILES,MIC [µg/mL]
1,CCCCCCCCCCCCn1c(COc2c(OC)ccc3cc4[n+](cc23)CCc2cc3c(cc2-4)OCO3)nc2ccccc21.[Cl-],128
2,COc1ccc2cc3[n+](cc2c1OCc1nc2ccccc2n1Cc1ccc(Cl)cc1)CCc1cc2c(cc1-3)OCO2.[Cl-],8
3,COc1ccc2cc3[n+](cc2c1OCc1nc2ccccc2n1Cc1ccc(F)cc1)CCc1cc2c(cc1-3)OCO2.[Cl-],512
4,CCCn1c(COc2c(OC)ccc3cc4[n+](cc23)CCc2cc3c(cc2-4)OCO3)nc2ccccc21.[Cl-],32
5,CCCCCCCCCCCCCCCCn1c(COc2c(OC)ccc3cc4[n+](cc23)CCc2cc3c(cc2-4)OCO3)nc2ccccc21.[Cl-],128

# System: Proteus vulgaris
# Assay: Antibacterial activity against Bacillus proteus ATCC 13315 measured after 24 hrs by two-fold serial dilution method
# Assay type: functional
# Conditions: ATCC 13315, 24 h
# Method in brief: as §1
row,SMILES,MIC [µg/mL]
1,CCCCCCCCCCCCn1c(COc2c(OC)ccc3cc4[n+](cc23)CCc2cc3c(cc2-4)OCO3)nc2ccccc21.[Cl-],512
2,COc1ccc2cc3[n+](cc2c1OCc1nc2ccccc2n1Cc1ccc(Cl)cc1)CCc1cc2c(cc1-3)OCO2.[Cl-],8
3,COc1ccc2cc3[n+](cc2c1OCc1nc2ccccc2n1Cc1ccc(F)cc1)CCc1cc2c(cc1-3)OCO2.[Cl-],32
4,CCCn1c(COc2c(OC)ccc3cc4[n+](cc23)CCc2cc3c(cc2-4)OCO3)nc2ccccc21.[Cl-],256
5,CCCCCCCCCCCCCCCCn1c(COc2c(OC)ccc3cc4[n+](cc23)CCc2cc3c(cc2-4)OCO3)nc2ccccc21.[Cl-],512

# System: Escherichia coli
# Assay: Antibacterial activity against Escherichia coli JM109 measured after 24 hrs by two-fold serial dilution method
# Assay type: functional
# Conditions: JM109, 24 h
# Method in brief: as §1
row,SMILES,MIC [µg/mL]
1,CCCCCCCCCCCCn1c(COc2c(OC)ccc3cc4[n+](cc23)CCc2cc3c(cc2-4)OCO3)nc2ccccc21.[Cl-],16
2,COc1ccc2cc3[n+](cc2c1OCc1nc2ccccc2n1Cc1ccc(Cl)cc1)CCc1cc2c(cc1-3)OCO2.[Cl-],2
3,COc1ccc2cc3[n+](cc2c1OCc1nc2ccccc2n1Cc1ccc(F)cc1)CCc1cc2c(cc1-3)OCO2.[Cl-],512
4,CCCn1c(COc2c(OC)ccc3cc4[n+](cc23)CCc2cc3c(cc2-4)OCO3)nc2ccccc21.[Cl-],256
5,CCCCCCCCCCCCCCCCn1c(COc2c(OC)ccc3cc4[n+](cc23)CCc2cc3c(cc2-4)OCO3)nc2ccccc21.[Cl-],64

# System: Pseudomonas aeruginosa
# Assay: Antibacterial activity against Pseudomonas aeruginosa measured after 24 hrs by two-fold serial dilution method
# Assay type: functional
# Conditions: not given
# Method in brief: as §1
row,SMILES,MIC [µg/mL]
1,CCCCCCCCCCCCn1c(COc2c(OC)ccc3cc4[n+](cc23)CCc2cc3c(cc2-4)OCO3)nc2ccccc21.[Cl-],512
2,COc1ccc2cc3[n+](cc2c1OCc1nc2ccccc2n1Cc1ccc(Cl)cc1)CCc1cc2c(cc1-3)OCO2.[Cl-],512
3,COc1ccc2cc3[n+](cc2c1OCc1nc2ccccc2n1Cc1ccc(F)cc1)CCc1cc2c(cc1-3)OCO2.[Cl-],512
4,CCCn1c(COc2c(OC)ccc3cc4[n+](cc23)CCc2cc3c(cc2-4)OCO3)nc2ccccc21.[Cl-],64
5,CCCCCCCCCCCCCCCCn1c(COc2c(OC)ccc3cc4[n+](cc23)CCc2cc3c(cc2-4)OCO3)nc2ccccc21.[Cl-],128

# System: Salmonella typhi
# Assay: Antibacterial activity against Salmonella typhi measured after 24 hrs by two-fold serial dilution method
# Assay type: functional, Salmonella enterica subsp. enterica serovar Typhi
# Conditions: Salmonella enterica
# Method in brief: as §2
row,SMILES,MIC [µg/mL]
1,CCCCCCCCCCCCn1c(COc2c(OC)ccc3cc4[n+](cc23)CCc2cc3c(cc2-4)OCO3)nc2ccccc21.[Cl-],8
2,COc1ccc2cc3[n+](cc2c1OCc1nc2ccccc2n1Cc1ccc(Cl)cc1)CCc1cc2c(cc1-3)OCO2.[Cl-],2
3,COc1ccc2cc3[n+](cc2c1OCc1nc2ccccc2n1Cc1ccc(F)cc1)CCc1cc2c(cc1-3)OCO2.[Cl-],8
4,CCCn1c(COc2c(OC)ccc3cc4[n+](cc23)CCc2cc3c(cc2-4)OCO3)nc2ccccc21.[Cl-],4
5,CCCCCCCCCCCCCCCCn1c(COc2c(OC)ccc3cc4[n+](cc23)CCc2cc3c(cc2-4)OCO3)nc2ccccc21.[Cl-],128

# System: Candida albicans
# Assay: Antifungal activity against Candida albicans ATCC 76615 measured after 24 hrs by two-fold serial dilution method
# Assay type: functional
# Conditions: ATCC 76615, 24 h
# Method in brief: as §1
row,SMILES,MIC80 [µg/mL]
1,OC(Cn1cncn1)(Cn1cncn1)c1ccc(F)cc1F [FLUCONAZOLE],1
2,CCCCCCCCCCCCn1c(COc2c(OC)ccc3cc4[n+](cc23)CCc2cc3c(cc2-4)OCO3)nc2ccccc21.[Cl-],16
3,COc1ccc2cc3[n+](cc2c1OCc1nc2ccccc2n1Cc1ccc(Cl)cc1)CCc1cc2c(cc1-3)OCO2.[Cl-],512
4,COc1ccc2cc3[n+](cc2c1OCc1nc2ccccc2n1Cc1ccc(F)cc1)CCc1cc2c(cc1-3)OCO2.[Cl-],512
5,CCCn1c(COc2c(OC)ccc3cc4[n+](cc23)CCc2cc3c(cc2-4)OCO3)nc2ccccc21.[Cl-],64
6,CCCCCCCCCCCCCCCCn1c(COc2c(OC)ccc3cc4[n+](cc23)CCc2cc3c(cc2-4)OCO3)nc2ccccc21.[Cl-],64

# System: not listed separately
# Assay: Antifungal activity against Candida utilis measured after 24 hrs by two-fold serial dilution method
# Assay type: functional
# Conditions: Cyberlindnera jadinii
# Method in brief: as §1
row,SMILES,MIC80 [µg/mL]
1,OC(Cn1cncn1)(Cn1cncn1)c1ccc(F)cc1F [FLUCONAZOLE],8
2,CCCCCCCCCCCCn1c(COc2c(OC)ccc3cc4[n+](cc23)CCc2cc3c(cc2-4)OCO3)nc2ccccc21.[Cl-],16
3,COc1ccc2cc3[n+](cc2c1OCc1nc2ccccc2n1Cc1ccc(Cl)cc1)CCc1cc2c(cc1-3)OCO2.[Cl-],4
4,COc1ccc2cc3[n+](cc2c1OCc1nc2ccccc2n1Cc1ccc(F)cc1)CCc1cc2c(cc1-3)OCO2.[Cl-],8
5,CCCn1c(COc2c(OC)ccc3cc4[n+](cc23)CCc2cc3c(cc2-4)OCO3)nc2ccccc21.[Cl-],16
6,CCCCCCCCCCCCCCCCn1c(COc2c(OC)ccc3cc4[n+](cc23)CCc2cc3c(cc2-4)OCO3)nc2ccccc21.[Cl-],128

# System: not listed separately
# Assay: Antifungal activity against Saccharomyces cerevisiae measured after 24 hrs by two-fold serial dilution method
# Assay type: functional
# Conditions: not given
# Method in brief: as §1
row,SMILES,MIC80 [µg/mL]
1,OC(Cn1cncn1)(Cn1cncn1)c1ccc(F)cc1F [FLUCONAZOLE],16
2,CCCCCCCCCCCCn1c(COc2c(OC)ccc3cc4[n+](cc23)CCc2cc3c(cc2-4)OCO3)nc2ccccc21.[Cl-],512
3,COc1ccc2cc3[n+](cc2c1OCc1nc2ccccc2n1Cc1ccc(Cl)cc1)CCc1cc2c(cc1-3)OCO2.[Cl-],512
4,COc1ccc2cc3[n+](cc2c1OCc1nc2ccccc2n1Cc1ccc(F)cc1)CCc1cc2c(cc1-3)OCO2.[Cl-],256
5,CCCn1c(COc2c(OC)ccc3cc4[n+](cc23)CCc2cc3c(cc2-4)OCO3)nc2ccccc21.[Cl-],512
6,CCCCCCCCCCCCCCCCn1c(COc2c(OC)ccc3cc4[n+](cc23)CCc2cc3c(cc2-4)OCO3)nc2ccccc21.[Cl-],512

# System: Aspergillus flavus
# Assay: Antifungal activity against Aspergillus flavus measured after 24 hrs by two-fold serial dilution method
# Assay type: functional
# Conditions: not given
# Method in brief: as §1
row,SMILES,MIC80 [µg/mL]
1,OC(Cn1cncn1)(Cn1cncn1)c1ccc(F)cc1F [FLUCONAZOLE],256
2,CCCCCCCCCCCCn1c(COc2c(OC)ccc3cc4[n+](cc23)CCc2cc3c(cc2-4)OCO3)nc2ccccc21.[Cl-],128
3,COc1ccc2cc3[n+](cc2c1OCc1nc2ccccc2n1Cc1ccc(Cl)cc1)CCc1cc2c(cc1-3)OCO2.[Cl-],4
4,COc1ccc2cc3[n+](cc2c1OCc1nc2ccccc2n1Cc1ccc(F)cc1)CCc1cc2c(cc1-3)OCO2.[Cl-],16
5,CCCn1c(COc2c(OC)ccc3cc4[n+](cc23)CCc2cc3c(cc2-4)OCO3)nc2ccccc21.[Cl-],16
6,CCCCCCCCCCCCCCCCn1c(COc2c(OC)ccc3cc4[n+](cc23)CCc2cc3c(cc2-4)OCO3)nc2ccccc21.[Cl-],128
